SMILES strings stand for the structures. Values after ≈ are worked out from the molar mass of the structure shown. Active and inactive are the calls of the source.

The first experiment has as its system Candida albicans. As to the kind of experiment: Antifungal activity against Candida albicans ATCC 10231 assessed as growth inhibition after 24 hrs by microbroth dilution method. Type of experiment: functional.
Conditions: not given
The method in brief:
(§1)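 Tube dilution: each compound or positive control (norfloxacin, fluconazole) prepared in DMSO at 11 concentrations from 0.98 to 1000 µg/mL. Inoculum and sterile water added to tubes each holding 1 mL of compound solution. Tubes incubated 24 h and inspected for turbidity. MIC is the lowest concentration with no visible growth. Run in triplicate.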
Turning to `COc1ccc(Nc2c(F)c(F)c(C#N)c(F)c2C#N)cc1`, the MIC result was “inactive”.

The experiment is the same for the next values; noted with them: ATCC 10231, 24 h.
Consider `N#Cc1c(Cl)c(Cl)c(Cl)c(C#N)c1Cl` [CHLOROTHALONIL], for which the minimum inhibitory concentration (MIC) was determined as 0.5 µg/mL (≈ 1.88 µM).

With `N#Cc1c(N)c(F)c(F)c(C#N)c1F`, the minimal inhibitory concentration (MIC) worked out at 62.5 µg/mL (≈ 317 µM).

`N#Cc1c(F)c(Cl)c(NCc2ccccc2)c(C#N)c1F`: the MIC is 0.5 µg/mL (≈ 1.65 µM).

Take `N#Cc1c(F)c(Cl)c(Nc2ccccc2)c(C#N)c1F`: the MIC amounted to 0.5 µg/mL (≈ 1.73 µM).

For `N#Cc1c(F)c(F)c(Nc2ccccc2)c(C#N)c1F`, the MIC was found to be 3.9 µg/mL (≈ 14.3 µM).

In the case of `N#Cc1c(Cl)c(Cl)c(Sc2ccccc2)c(C#N)c1Cl`, the MIC was more than 500 µg/mL.

For `N#Cc1c(F)c(F)c(Nc2ccc(Cl)cc2)c(C#N)c1F`, the minimum inhibitory concentration (MIC) was found to be 2.3 µg/mL (≈ 7.48 µM).

Another experiment concerns Bacillus cereus. Nature of the experiment: Antibacterial activity against Bacillus cereus ATCC 14579 assessed as growth inhibition after 24 hrs by microbroth dilution method. Type of experiment: functional. Conditions: ATCC 14579, 24 h. Summed up: as §1
A general note: In broth dilution the organism is exposed to a series of concentrations in liquid medium.
For `N#Cc1c(Cl)c(Cl)c(Cl)c(C#N)c1Cl` [CHLOROTHALONIL], the MIC is 0.7 µg/mL (≈ 2.63 µM).

For `N#Cc1c(N)c(F)c(F)c(C#N)c1F`, the minimal inhibitory concentration (MIC) turned out to be 104 µg/mL (≈ 529 µM).

With `N#Cc1c(F)c(Cl)c(NCc2ccccc2)c(C#N)c1F`, the minimum inhibitory concentration (MIC) is 0.4 µg/mL (≈ 1.32 µM).

On to `N#Cc1c(F)c(Cl)c(Nc2ccccc2)c(C#N)c1F`, for which the MIC was 125 µg/mL (≈ 432 µM).

`N#Cc1c(F)c(F)c(Nc2ccccc2)c(C#N)c1F`: the MIC was 6.8 µg/mL (≈ 24.9 µM).

On to `N#Cc1c(Cl)c(Cl)c(Sc2ccccc2)c(C#N)c1Cl`, for which the minimal inhibitory concentration (MIC) was more than 1000 µg/mL.

For the compound `COc1ccc(Nc2c(F)c(F)c(C#N)c(F)c2C#N)cc1`, the MIC was more than 1000 µg/mL.

For `N#Cc1c(F)c(F)c(Nc2ccc(Cl)cc2)c(C#N)c1F`, the MIC is 31.3 µg/mL (≈ 102 µM).

The subject of the next experiment is Staphylococcus aureus. As to the kind of experiment: Antibacterial activity against Staphylococcus aureus ATCC 6538 assessed as growth inhibition after 24 hrs by microbroth dilution method. Type of experiment: functional. The note with it: ATCC 6538, 24 h. The method in brief: as §1
`N#Cc1c(Cl)c(Cl)c(Cl)c(C#N)c1Cl` [CHLOROTHALONIL]: the MIC came out at 0.5 µg/mL (≈ 1.88 µM).

For the compound `N#Cc1c(N)c(F)c(F)c(C#N)c1F`, the MIC stood at 125 µg/mL (≈ 634 µM).

`N#Cc1c(F)c(Cl)c(NCc2ccccc2)c(C#N)c1F`: the MIC worked out at 0.5 µg/mL (≈ 1.65 µM).

With `N#Cc1c(F)c(Cl)c(Nc2ccccc2)c(C#N)c1F`, the MIC stood at 3.9 µg/mL (≈ 13.5 µM).

As to `N#Cc1c(F)c(F)c(Nc2ccccc2)c(C#N)c1F`, the MIC turned out to be 3.3 µg/mL (≈ 12.1 µM).

For the compound `N#Cc1c(Cl)c(Cl)c(Sc2ccccc2)c(C#N)c1Cl`, the MIC amounted to 250 µg/mL (≈ 736 µM).

For the compound `COc1ccc(Nc2c(F)c(F)c(C#N)c(F)c2C#N)cc1`, the MIC turned out to be 375 µg/mL (≈ 1240 µM).

With `N#Cc1c(F)c(F)c(Nc2ccc(Cl)cc2)c(C#N)c1F`, the MIC came to 1.5 µg/mL (≈ 4.88 µM).

Another experiment has as its system Candida albicans. As to the kind of experiment: Antifungal activity against Candida albicans ATCC 10231 assessed as growth inhibition at 1000 ug/mL after 72 hrs by disk diffusion method. The class given is functional.
Conditions: not given
The method in brief:
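Candida grown and kept on Sabouraud glucose agar plates. Compounds screened at a fixed 1000 µg/mL, with fluconazole as positive control. Plates incubated at 26 °C for 72 h, then zones of inhibition measured in mm.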
For `COc1ccc(Nc2c(F)c(F)c(C#N)c(F)c2C#N)cc1`, the “inhibition zone (IZ)” value was “inactive”.

The experiment is the same for the next values; noted with them: ATCC 10231, 72 h, read-out: IZ.
Consider `N#Cc1c(Cl)c(Cl)c(Cl)c(C#N)c1Cl` [CHLOROTHALONIL], for which the zone of inhibition at 1000 µg/mL was found to be 9.9 mm.

For `N#Cc1c(N)c(F)c(F)c(C#N)c1F`, the zone of inhibition at 1000 µg/mL was found to be 7.5 mm.

Regarding `N#Cc1c(F)c(Cl)c(NCc2ccccc2)c(C#N)c1F`, the zone of inhibition at 1000 µg/mL came to 13.9 mm.

As to `N#Cc1c(F)c(Cl)c(Nc2ccccc2)c(C#N)c1F`, the zone of inhibition at 1000 µg/mL came to 13.6 mm.

`N#Cc1c(F)c(F)c(Nc2ccccc2)c(C#N)c1F`: the zone of inhibition at 1000 µg/mL is 17.3 mm.

On to `N#Cc1c(Cl)c(Cl)c(Sc2ccccc2)c(C#N)c1Cl`, for which the zone of inhibition at 1000 µg/mL amounted to 6.8 mm.

Turning to `N#Cc1c(F)c(F)c(Nc2ccc(Cl)cc2)c(C#N)c1F`, the zone of inhibition at 1000 µg/mL came out at 13.3 mm.

A further experiment relates to Pseudomonas aeruginosa. Nature of the experiment: Antibacterial activity against Pseudomonas aeruginosa ATCC 15442 assessed as growth inhibition at 1000 ug/mL after 24 hrs by disk diffusion method. The class given is functional.
Conditions: not given
In general terms: Agar diffusion results depend on both activity and mobility in agar.
Consider `N#Cc1c(Cl)c(Cl)c(Cl)c(C#N)c1Cl` [CHLOROTHALONIL], for which the “inhibition zone (IZ)” value is “inactive”.

In the case of `N#Cc1c(F)c(Cl)c(NCc2ccccc2)c(C#N)c1F`, the “inhibition zone (IZ)” value was “inactive”.

In the case of `N#Cc1c(Cl)c(Cl)c(Sc2ccccc2)c(C#N)c1Cl`, the “inhibition zone (IZ)” value was “inactive”.

For the compound `COc1ccc(Nc2c(F)c(F)c(C#N)c(F)c2C#N)cc1`, the “inhibition zone (IZ)” value is “inactive”.

The experiment is the same for the next values; noted with them: ATCC 15442, 24 h, read-out: IZ.
In the case of `N#Cc1c(N)c(F)c(F)c(C#N)c1F`, the zone of inhibition at 1000 µg/mL was 7.8 mm.

Turning to `N#Cc1c(F)c(Cl)c(Nc2ccccc2)c(C#N)c1F`, the zone of inhibition at 1000 µg/mL turned out to be 7.5 mm.

For `N#Cc1c(F)c(F)c(Nc2ccccc2)c(C#N)c1F`, the zone of inhibition at 1000 µg/mL was determined as 8 mm.

For `N#Cc1c(F)c(F)c(Nc2ccc(Cl)cc2)c(C#N)c1F`, the zone of inhibition at 1000 µg/mL turned out to be 7.8 mm.

In the next experiment the test system is Escherichia coli. As to the kind of experiment: Antibacterial activity against Escherichia coli ATCC 8099 assessed as growth inhibition at 1000 ug/mL after 24 hrs by disk diffusion method. Type of experiment: functional.
Conditions: not given
As to `N#Cc1c(Cl)c(Cl)c(Cl)c(C#N)c1Cl` [CHLOROTHALONIL], the “inhibition zone (IZ)” value was “inactive”.

In the case of `N#Cc1c(N)c(F)c(F)c(C#N)c1F`, the “inhibition zone (IZ)” value is “inactive”.

With `N#Cc1c(F)c(Cl)c(NCc2ccccc2)c(C#N)c1F`, the “inhibition zone (IZ)” value was “inactive”.

For the compound `N#Cc1c(F)c(Cl)c(Nc2ccccc2)c(C#N)c1F`, the “inhibition zone (IZ)” value is “inactive”.

For `N#Cc1c(F)c(F)c(Nc2ccccc2)c(C#N)c1F`, the “inhibition zone (IZ)” value was “inactive”.

For the compound `N#Cc1c(Cl)c(Cl)c(Sc2ccccc2)c(C#N)c1Cl`, the “inhibition zone (IZ)” value is “inactive”.

As for `COc1ccc(Nc2c(F)c(F)c(C#N)c(F)c2C#N)cc1`, the “inhibition zone (IZ)” value was “inactive”.

On to `N#Cc1c(F)c(F)c(Nc2ccc(Cl)cc2)c(C#N)c1F`, for which the “inhibition zone (IZ)” value is “inactive”.

A further experiment relates to Staphylococcus aureus. As to the kind of experiment: Antibacterial activity against Staphylococcus aureus ATCC 6538 assessed as growth inhibition at 1000 ug/mL after 24 hrs by disk diffusion method. The class given is functional. The note with it: ATCC 6538, 24 h, read-out: IZ.
In the case of `N#Cc1c(Cl)c(Cl)c(Cl)c(C#N)c1Cl` [CHLOROTHALONIL], the zone of inhibition at 1000 µg/mL is 20.1 mm.

Consider `N#Cc1c(N)c(F)c(F)c(C#N)c1F`, for which the zone of inhibition at 1000 µg/mL was 11.8 mm.

For `N#Cc1c(F)c(Cl)c(NCc2ccccc2)c(C#N)c1F`, the zone of inhibition at 1000 µg/mL is 23.1 mm.

Take `N#Cc1c(F)c(Cl)c(Nc2ccccc2)c(C#N)c1F`: the zone of inhibition at 1000 µg/mL was found to be 13 mm.

`N#Cc1c(F)c(F)c(Nc2ccccc2)c(C#N)c1F`: the zone of inhibition at 1000 µg/mL was 23 mm.

In the case of `N#Cc1c(Cl)c(Cl)c(Sc2ccccc2)c(C#N)c1Cl`, the zone of inhibition at 1000 µg/mL was determined as 7.3 mm.

On to `COc1ccc(Nc2c(F)c(F)c(C#N)c(F)c2C#N)cc1`, for which the zone of inhibition at 1000 µg/mL was 8.7 mm.

For `N#Cc1c(F)c(F)c(Nc2ccc(Cl)cc2)c(C#N)c1F`, the zone of inhibition at 1000 µg/mL turned out to be 19.8 mm.

In a further experiment the test system is Bacillus cereus. As to the kind of experiment: Antibacterial activity against Bacillus cereus ATCC 14579 assessed as growth inhibition at 1000 ug/mL after 24 hrs by disk diffusion method. Type of experiment: functional. Conditions: ATCC 14579, 24 h, read-out: IZ.
With `N#Cc1c(Cl)c(Cl)c(Cl)c(C#N)c1Cl` [CHLOROTHALONIL], the zone of inhibition at 1000 µg/mL was determined as 20.2 mm.

Take `N#Cc1c(N)c(F)c(F)c(C#N)c1F`: the zone of inhibition at 1000 µg/mL came to 8 mm.

For `N#Cc1c(F)c(Cl)c(NCc2ccccc2)c(C#N)c1F`, the zone of inhibition at 1000 µg/mL was found to be 22.6 mm.

In the case of `N#Cc1c(F)c(Cl)c(Nc2ccccc2)c(C#N)c1F`, the zone of inhibition at 1000 µg/mL was 14.6 mm.

For the compound `N#Cc1c(F)c(F)c(Nc2ccccc2)c(C#N)c1F`, the zone of inhibition at 1000 µg/mL was 17.8 mm.

As for `N#Cc1c(Cl)c(Cl)c(Sc2ccccc2)c(C#N)c1Cl`, the zone of inhibition at 1000 µg/mL stood at 7 mm.

Regarding `COc1ccc(Nc2c(F)c(F)c(C#N)c(F)c2C#N)cc1`, the zone of inhibition at 1000 µg/mL came out at 8.6 mm.

In the case of `N#Cc1c(F)c(F)c(Nc2ccc(Cl)cc2)c(C#N)c1F`, the zone of inhibition at 1000 µg/mL worked out at 16.7 mm.

For orientation: MIC means the smallest concentration in the dilution series that meets the test's criterion for growth inhibition.

(Values after ChEMBL document CHEMBL2375320, “Synthesis and antimicrobial activity of polyhalo isophthalonitrile derivatives” (2013).)
